Test results: publication PMC12650307 (RSC Advances, 2025)

Assays:
CDK2 = CDK2 (Homo sapiens, UniProt P24941); assay: In vitro CDK2 enzyme inhibition; assay type: biochemical
HepG2 cells = assay: MTT cytotoxicity assay, HepG2; assay type: cell-based; settings: Homo sapiens, HepG2, 48 h, read-out: IC50 HepG2
MCF-7 cells [1] = assay: MTT cytotoxicity assay, MCF-7; assay type: cell-based; settings: Homo sapiens, MCF7, 48 h, read-out: IC50 MCF-7
Bcl-2 = Bcl-2 level by ELISA in treated MCF-7 cells; assay type: cell-based, human
Bax = Bax level by ELISA in treated MCF-7 cells; assay type: cell-based, human
MCF-7 cells [2] = assay: Cell cycle analysis; assay type: cell-based, human
Method in brief: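 MCF-7 cells were exposed for 48 h, harvested by trypsinization and washed twice in PBS. Fixed in ice-cold 60% (w/w) ethanol at 4 °C for 12 h, then rewashed in PBS. Stained 30 min in buffer with RNase and propidium iodide. Flow cytometry gave the % of cells in G1, S and G2, with untreated MCF-7 as control.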

MCF-7 cells [3] = assay: Annexin V-FITC/PI apoptosis assay; assay type: cell-based, human; settings: MCF-7, 48 h at IC50
Method in brief: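 Treated MCF-7 cells for 48 h, then trypsinized and washed in PBS. Stained with annexin V-FITC plus propidium iodide at room temperature in the dark, per kit instructions, then read on a FACScan flow cytometer. Quadrants: upper left necrotic, upper right late apoptotic, lower right early apoptotic, lower left living. Untreated MCF-7 served as control.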

IC50 (CDK2) [µM]	SMILES	IC50 (HepG2 cells) [µM]	IC50 (MCF-7 cells [1]) [µM]	further results
1.05 ± 0.2	Cc1cccc(N=Nc2c(N)nn(-c3ccccn3)c2N)c1 [Compound 2, 1-(2-Pyridinyl)-4-(3-tolyldiazenyl)-1H-pyrazole-3,5-diamine]			
1.2 ± 0.15	CC(=O)c1ccc(N=Nc2c(N)nn(-c3ccccn3)c2N)cc1 [Compound 3, 1-(4-((3,5-Diamino-1-(2-pyridinyl)-1H-pyrazol-4-yl)diazenyl)phenyl)ethan-1-one]			
0.75 ± 0.05	Nc1nn(-c2ccccn2)c(N)c1N=Nc1ccc(S(=O)(=O)O)cc1 [Compound 4, 4-((3,5-Diamino-1-(2-pyridinyl)-1H-pyrazol-4-yl)diazenyl)benzenesulfonic acid]	53.8 ± 3.2	48.7 ± 2.8	
0.56 ± 0.03	Nc1nn(-c2ccccn2)c(N)c1N=Nc1ccc(C(=O)O)c(O)c1 [Compound 5, 4-((3,5-Diamino-1-(2-pyridinyl)-1H-pyrazol-4-yl)diazenyl)-2-hydroxybenzoic acid]	13.1 ± 1.1	8.03 ± 0.6	CDK2 inhibitory activity relative to roscovitine (CDK2): 2 fold; decrease of anti-apoptotic Bcl-2 level in comparison with control (Bcl-2): 3 fold; Bcl-2 (Bcl-2; control 5.31 ± 0.5): 1.72 ± 0.08 ng/mL; Bcl-2 FLD (Bcl-2; relative to control = 1): 0.3; Bax/Bcl-2 ratio in comparison with control (Bax): approximately 20 fold; Bax (Bax; control 57.22 ± 0.9): 369.15 ± 0.7 pg/mL; Bax FLD (Bax; relative to control = 1): 6.45 fold; fold increase in S phase in comparison to control (MCF-7 cells [2]; MCF-7): 1.2 fold; % S (MCF-7 cells [2]; MCF-7, 48 h at its IC50, control 35.52): 41.02%; % G1 (MCF-7 cells [2]; MCF-7, 48 h at its IC50, control 38.02): 11.98%; Late apoptosis (MCF-7 cells [3]; control 0.04): 8.10%; Necrosis (MCF-7 cells [3]; control 0.18): 0.02%; Early apoptosis (MCF-7 cells [3]; control 0.43): 71.1%; Total (apoptosis/necrosis) (MCF-7 cells [3]; control 0.65): 79.22
0.46 ± 0.02	NC(N)=NS(=O)(=O)c1ccc(N=Nc2c(N)nn(-c3ccccn3)c2N)cc1 [Compound 6, 4-((3,5-Diamino-1-(2-pyridinyl)-1H-pyrazol-4-yl)diazenyl)-N-(diaminomethylene)benzenesulfonamide]	22.8 ± 1.5	26.1 ± 1.7	CDK2 inhibitory activity relative to roscovitine (CDK2): 2 fold
0.77 ± 0.05	Nc1nn(-c2ccccn2)c(N)c1N=Nc1ccc(N=Nc2ccccc2)cc1 [Compound 7, 4-((4-(Phenyldiazenyl)phenyl)diazenyl)-1-(2-pyridinyl)-1H-pyrazole-3,5-diamine]	67.1 ± 3.5	35.1 ± 2.2	
1.46 ± 0.5	Nc1nn(-c2ccccn2)c(N)c1N=Nc1cc(Cl)c(Cl)cc1Cl [Compound 8, 1-(2-Pyridinyl)-4-((2,4,5-trichlorophenyl)diazenyl)-1H-pyrazole-3,5-diamine]			
1.5 ± 0.7	Nc1nn(-c2ccccn2)c(N)c1N=Nc1cccc([N+](=O)[O-])c1 [Compound 9, 4-((3-Nitrophenyl)diazenyl)-1-(2-pyridinyl)-1H-pyrazole-3,5-diamine]			
0.85 ± 0.05	COc1ccc(N=Nc2c(N)nn(-c3ccccn3)c2N)cc1 [Compound 10, 4-((4-Methoxyphenyl)diazenyl)-1-(2-pyridinyl)-1H-pyrazole-3,5-diamine]	41.6 ± 2.4	15.4 ± 1.2	
0.45 ± 0.02	Nc1nn(-c2ccccn2)c(N)c1N=Nc1ccccc1Cl [Compound 11, 4-((2-Chlorophenyl)diazenyl)-1-(2-pyridinyl)-1H-pyrazole-3,5-diamine]	74.2 ± 3.8	61.8 ± 3.4	CDK2 inhibitory activity relative to roscovitine (CDK2): 2 fold
1.24 ± 0.85	Nc1nn(-c2ccccn2)c(N)c1N=Nc1nccs1 [Compound 12, 1-(Pyridin-2-yl)-4-(thiazol-2-yldiazenyl)-1H-pyrazole-3,5-diamine]			
	COc1cccc2c1C(=O)c1c(O)c3c(c(O)c1C2=O)C[C@@](O)(C(=O)CO)C[C@@H]3O[C@H]1C[C@H](N)[C@H](O)[C@H](C)O1 [DOX, doxorubicin, reference compound]	4.5 ± 0.2		
